Consider three molecules from ChEMBL document CHEMBL2203218, “Evaluation of [(11)C]N-Methyl Lansoprazole as a Radiopharmaceutical for PET Imaging of Tau Neurofibrillary Tangles” (ACS Med Chem Lett, 2012).

Each structure is given as a SMILES string.

In data set [1] the target is Microtubule-associated protein tau (Homo sapiens, UniProt P10636). Kind of data set: Binding affinity to heparin induced human Tau 441 at 50 pM to 500 nM after 30 mins.
Another data set deals with Kidney. Kind of data set: Biodistribution in iv dosed Sprague-Dawley rat kidney after 5 to 60 mins by gamma counting. It is filed as ADME, organism-based. To be noted: in vivo. An outline of the steps: (§1)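 Tracer reconstituted in ethanolic saline and injected via tail vein into anesthetized Sprague-Dawley rats (three per time point). Rats were allowed to wake, then reanesthetized and sacrificed at 5, 30 and 60 min postinjection for tissue distribution.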

The subject of data set [2] is Brain. Kind of data set: Drug uptake in rhesus monkey brain at 5.4 mCi, iv after 3 mins by MicroPET analysis. To be noted: in vivo, 0.05 h. It is filed as ADME, organism-based, Macaca mulatta.
The test system of data set [3] is Brain. Kind of data set: Drug uptake in rhesus monkey brain at 5.4 mCi, iv at 3 mins by MicroPET analysis. Type of data set: ADME, organism-based, Macaca mulatta. The following applies: in vivo, 0.05 h.
Data set [4] in a line: Octanol-water partition coefficient, log P of the compound. Type of data set: physicochemical.
The subject of data set [5] is Brain. Kind of data set: Drug uptake in human Tau expressing Sprague-Dawley rat brain at 1 to 10 mCi by autoradiography analysis. To be noted: in vivo. It is filed as ADME, tissue-based.
Data set [6] has as its system Brain. Kind of data set: Drug uptake in wild type Sprague-Dawley rat brain at 1 to 10 mCi by autoradiography analysis. Type of data set: ADME, tissue-based. The following applies: in vivo.
The nature of data set [7]: Drug uptake in human globus pallidus using bielschowsky staining by autoradiography analysis. It is filed as ADME, tissue-based. Put shortly: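 PSP patient brain blocks were cut into 20 μm cryostat sections on slides and incubated with tracer for 10 min. Slides were washed, dried and exposed to film for 5 min. The same slides were then stained by modified Bielschowsky staining to locate tau NFTs for colocalization.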

The test system of another data set is Hippocampus. Kind of data set: Drug uptake in human Tau expressing Sprague-Dawley rat hippocampus at 1 to 10 mCi by autoradiography analysis relative to wild type Sprague-Dawley rat brain. It is filed as ADME, tissue-based. The following applies: in vivo.
For the next data set, the system named is Cortex. Kind of data set: Drug uptake in human Tau expressing Sprague-Dawley rat cortex at 1 to 10 mCi by autoradiography analysis relative to wild type Sprague-Dawley rat brain. Type of data set: ADME, tissue-based. To be noted: in vivo.
The test system of data set [8] is Brain. Kind of data set: Biodistribution in iv dosed Sprague-Dawley rat brain after 5 to 60 mins by gamma counting. Type of data set: ADME, organism-based. The following applies: in vivo. Put shortly: as §1
For the next data set, the system named is Rattus norvegicus. Kind of data set: Metabolic stability in anesthetized iv dosed Sprague-Dawley rat […] and HPLC analysis. Type of data set: ADME, organism-based. To be noted: in vivo, in the assay text read “5 to 30 mins” for “5 to 60 mins”. An outline of the steps: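 Sprague-Dawley rats, anesthetized, received tracer via tail vein (three per time point). They were allowed to wake, then reanesthetized and sacrificed at 5, 15 and 30 min. Blood collected at each time was centrifuged, and the plasma was analyzed by HPLC and radio-TLC for parent and radioactive metabolites.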

In data set [9] the test system is Brain. Kind of data set: Drug uptake in Sprague-Dawley rat brain at 0.95 mCi, iv after 60 mins by MicroPET analysis. It is filed as ADME, organism-based. The following applies: in vivo, 1 h.
The next data set deals with Liver. Kind of data set: Biodistribution in iv dosed Sprague-Dawley rat liver after 5 to 60 mins by gamma counting. To be noted: in vivo. It is filed as ADME, organism-based. Put shortly: as §1

Microtubule-associated protein tau, sequence (P10636 whole entry): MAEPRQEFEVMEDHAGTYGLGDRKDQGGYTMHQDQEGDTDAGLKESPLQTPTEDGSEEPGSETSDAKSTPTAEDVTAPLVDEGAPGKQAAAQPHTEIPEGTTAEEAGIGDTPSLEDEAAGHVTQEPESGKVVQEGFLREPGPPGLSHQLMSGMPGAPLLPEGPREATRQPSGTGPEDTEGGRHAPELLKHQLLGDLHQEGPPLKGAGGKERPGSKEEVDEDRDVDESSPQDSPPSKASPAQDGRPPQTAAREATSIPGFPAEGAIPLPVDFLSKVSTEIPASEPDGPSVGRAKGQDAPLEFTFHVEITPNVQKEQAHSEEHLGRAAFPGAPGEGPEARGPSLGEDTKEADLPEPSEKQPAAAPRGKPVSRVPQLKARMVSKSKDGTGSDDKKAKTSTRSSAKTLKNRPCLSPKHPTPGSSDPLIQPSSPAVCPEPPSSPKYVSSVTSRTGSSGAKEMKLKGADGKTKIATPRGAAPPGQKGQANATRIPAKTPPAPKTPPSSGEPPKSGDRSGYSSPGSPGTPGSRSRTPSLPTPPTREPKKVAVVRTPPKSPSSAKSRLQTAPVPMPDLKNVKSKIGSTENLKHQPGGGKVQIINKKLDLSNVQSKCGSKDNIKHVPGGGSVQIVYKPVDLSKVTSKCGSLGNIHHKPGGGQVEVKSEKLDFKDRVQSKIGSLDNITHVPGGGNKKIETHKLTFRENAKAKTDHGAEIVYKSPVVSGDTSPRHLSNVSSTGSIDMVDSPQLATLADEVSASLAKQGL

Broadly, the Ki is a measure of affinity in units of concentration, obtained from inhibition or displacement. On to `Cc1c(OCC(F)(F)F)ccnc1C[S+]([O-])c1nc2ccccc2[nH]1` (stereo unspecified) [LANSOPRAZOLE], for which the Ki in [1] worked out at 2.5 nM.

In turn, `Cc1c(OCC(F)(F)F)ccnc1C[S+]([O-])c1nc2ccccc2n1C` (stereo unspecified) registered a Bmax in [1] (tested as the 11C-labelled form) of 0.214 fmol/µg.

The term Kd denotes a measure of binding affinity in units of concentration. One may read the logP as a log measure of how a compound divides between an organic and an aqueous phase. For the molecule `Cc1c(OCC(F)(F)F)ccnc1C[S+]([O-])c1nc2ccccc2n1[11CH3]` (stereo unspecified), the Drug uptake entry with Kidney is on record as “Active”; in the data set with Brain [2], 500 nCi/cc; in the data set on Brain [3] it was 1600 nCi/cc; in the data set on Brain [5], “Active”; with Brain [6], “Active”; in data set [7], “Active”. Besides, the Drug uptake is reported as 4% in the data set on Hippocampus; 12% in the data set on Cortex; “Not Active” in the data set with Brain [8]; “Not Active” in the data set on Brain [9]; “Active” in the data set with Liver. In data set [1], this molecule registered a Kd of 0.7 nM. The same molecule had a logP in [4] of 2.18. Moreover, the Stability entry with Rattus norvegicus is on record as “Unstable”.
